According to ChEMBL document CHEMBL1154781, “Synthesis and antimicrobial activity of some new N-acyl substituted phenothiazines” (2009):
Values after ≈ are worked out from the molar mass of the structure shown. Active and inactive are the calls of the source. The rule behind the calls is not given here.

Columns and labels:
Escherichia coli [1] = assay: Antibacterial activity against Escherichia coli ATCC 25922 after 24 hrs by disc diffusion method; format: functional; details: ATCC 25922, 24 h
Procedure, shortened: (§1)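 Bacterial strains tested on discs at each concentration, placed in triplicate in nutrient agar seeded with fresh bacteria; incubated 37 °C for 24 h. Ciprofloxacin served as reference, with solvent and growth controls. Zones of inhibition and MICs were recorded.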

Staphylococcus aureus [2] = assay: Antibacterial activity against Staphylococcus aureus ATCC 25923 at after 24 hrs by disc diffusion method; format: functional; details: ATCC 25923, 24 h; procedure, shortened: as §1
Aspergillus fumigatus [3] = assay: Antifungal activity against Aspergillus fumigatus NCIM 902 after 2 to 3 days by serial plate dilution method; format: functional
Procedure, shortened: (§2)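 For the fungal lawn, a loopful of each strain was suspended in 3 ml normal saline and spread on agar plates. Excess suspension was decanted and the plates were dried 1 h at 37 °C. Wells were punched and labeled. Plates, including a triplicate control, were held at 37 °C for 2–3 days. Zones of inhibition and MIC were recorded against fluconazole as standard.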

Aspergillus fumigatus [4] = assay: Antifungal activity against Aspergillus fumigatus NCIM 902 at 10 ug/ml after 2 to 3 days by serial plate dilution method; format: functional; details: read-out: IZ; procedure, shortened: as §2
Aspergillus flavus [5] = assay: Antifungal activity against Aspergillus flavus NCIM 524 at 10 ug/ml after 2 to 3 days by serial plate dilution method; format: functional; details: read-out: IZ; procedure, shortened: as §2
Staphylococcus aureus [6] = assay: Antibacterial activity against Staphylococcus aureus ATCC 25923 at 10 ug/ml after 24 hrs by disc diffusion method; format: functional; details: ATCC 25923, 24 h, read-out: IZ; procedure, shortened: as §1
Pseudomonas aeruginosa [7] = assay: Antibacterial activity against Pseudomonas aeruginosa ATCC 27853 at 10 ug/ml after 24 hrs by disc diffusion method; format: functional; details: ATCC 27853, 24 h, read-out: IZ; procedure, shortened: as §1
Aspergillus niger [8] = assay: Antifungal activity against Aspergillus niger NCIM 617 at 10 ug/ml after 2 to 3 days by serial plate dilution method; format: functional; details: read-out: IZ; procedure, shortened: as §2
Bacillus subtilis [9] = assay: Antibacterial activity against Bacillus subtilis ATCC 11774 at 15 ug/ml after 24 hrs by disc diffusion method; format: functional; details: ATCC 11774, 24 h, read-out: IZ; procedure, shortened: as §1
Aspergillus niger [10] = assay: Antifungal activity against Aspergillus niger NCIM 617 after 2 to 3 days by serial plate dilution method; format: functional; procedure, shortened: as §2
Pseudomonas aeruginosa [11] = assay: Antibacterial activity against Pseudomonas aeruginosa ATCC 27853 after 24 hrs by disc diffusion method; format: functional; details: ATCC 27853, 24 h; procedure, shortened: as §1
Candida albicans [12] = assay: Antifungal activity against Candida albicans NCIM 300 at 10 ug/ml after 2 to 3 days by serial plate dilution method; format: functional; details: read-out: IZ; procedure, shortened: as §2
Candida albicans [13] = assay: Antifungal activity against Candida albicans NCIM 300 after 2 to 3 days by serial plate dilution method; format: functional; procedure, shortened: as §2
Bacillus subtilis [14] = assay: Antibacterial activity against Bacillus subtilis ATCC 11774 after 24 hrs by disc diffusion method; format: functional; details: ATCC 11774, 24 h; procedure, shortened: as §1
Aspergillus flavus [15] = assay: Antifungal activity against Aspergillus flavus NCIM 524 after 2 to 3 days by serial plate dilution method; format: functional; procedure, shortened: as §2
Escherichia coli [16] = assay: Antibacterial activity against Escherichia coli ATCC 25922 at 10 ug/ml after 24 hrs by disc diffusion method; format: functional; details: ATCC 25922, 24 h, read-out: IZ; procedure, shortened: as §1
Pseudomonas aeruginosa [17] = assay: Antibacterial activity against Pseudomonas aeruginosa ATCC 27853 at >50 ug/ml after 24 hrs by disc diffusion method; format: functional, organism-based; procedure, shortened: as §1
Staphylococcus aureus [18] = assay: Antibacterial activity against Staphylococcus aureus ATCC 25923 at >50 ug/ml after 24 hrs by disc diffusion method; format: functional, organism-based; procedure, shortened: as §1
Candida albicans [19] = assay: Antifungal activity against Candida albicans NCIM 300 at >50 ug/ml after 2 to 3 days by serial plate dilution method; format: functional, organism-based; procedure, shortened: as §2
Bacillus subtilis [20] = assay: Antibacterial activity against Bacillus subtilis ATCC 11774 at >50 ug/ml after 24 hrs by disc diffusion method; format: functional, organism-based; procedure, shortened: as §1
Escherichia coli [21] = assay: Antibacterial activity against Escherichia coli ATCC 25922 at >50 ug/ml after 24 hrs by disc diffusion method; format: functional, organism-based; procedure, shortened: as §1
Aspergillus niger [22] = assay: Antifungal activity against Aspergillus niger NCIM 617 at >50 ug/ml after 2 to 3 days by serial plate dilution method; format: functional, organism-based; procedure, shortened: as §2

Row | Structure (SMILES) | MIC (Escherichia coli [1]) [µg/mL] | MIC (Staphylococcus aureus [2]) [µg/mL] | MIC (Aspergillus fumigatus [3]) [µg/mL] | zone of inhibition at 10 µg/mL (Aspergillus fumigatus [4]) [mm] | zone of inhibition at 10 µg/mL (Aspergillus flavus [5]) [mm] | zone of inhibition at 10 µg/mL (Staphylococcus aureus [6]) [mm] | zone of inhibition at 10 µg/mL (Pseudomonas aeruginosa [7]) [mm] | zone of inhibition at 10 µg/mL (Aspergillus niger [8]) [mm] | zone of inhibition at 15 µg/mL (Bacillus subtilis [9]) [mm] | MIC (Aspergillus niger [10]) [µg/mL] | MIC (Pseudomonas aeruginosa [11]) [µg/mL] | zone of inhibition at 10 µg/mL (Candida albicans [12]) [mm] | MIC (Candida albicans [13]) [µg/mL] | MIC (Bacillus subtilis [14]) [µg/mL] | MIC (Aspergillus flavus [15]) [µg/mL] | zone of inhibition at 10 µg/mL (Escherichia coli [16]) [mm] | Activity (Pseudomonas aeruginosa [17]) | other results
1 | O=C1C=CC(=O)N1CC(=O)N1c2ccccc2Sc2ccccc21 | 10 (≈ 29.7 µM) | 15 (≈ 44.6 µM) | 20 (≈ 59.5 µM) | 15 | 18 | 15 | 17 | 17 | 16 | 20 (≈ 59.5 µM) | 15 (≈ 44.6 µM) | 17 | 20 (≈ 59.5 µM) | 15 (≈ 44.6 µM) | 20 (≈ 59.5 µM) | 20 | – | –
2 | O=C1c2ccccc2C(=O)N1CC(=O)N1c2ccccc2Sc2ccccc21 | 10 (≈ 25.9 µM) | 10 (≈ 25.9 µM) | 15 (≈ 38.8 µM) | 20 | 22 | 20 | – | 23 | 17 | 10 (≈ 25.9 µM) | – | 17 | 10 (≈ 25.9 µM) | 15 (≈ 38.8 µM) | 10 (≈ 25.9 µM) | 22 | inactive | –
3 | O=C(O)c1cn(C2CC2)c2cc(N3CCNCC3)c(F)cc2c1=O [CIPROFLOXACIN] | – | 10 (≈ 30.2 µM) | – | – | – | 21 | 23 | – | 22 | – | 10 (≈ 30.2 µM) | – | – | 10 (≈ 30.2 µM) | – | – | – | –
4 | O=C1CCC(=O)N1CC(=O)N1c2ccccc2Sc2ccc(C(F)(F)F)cc21 | 20 (≈ 49.2 µM) | 15 (≈ 36.9 µM) | 15 (≈ 36.9 µM) | 19 | 23 | 18 | 19 | 21 | 14 | 20 (≈ 49.2 µM) | 15 (≈ 36.9 µM) | 19 | 20 (≈ 49.2 µM) | 25 (≈ 61.5 µM) | 10 (≈ 24.6 µM) | 21 | – | –
5 | OC(Cn1cncn1)(Cn1cncn1)c1ccc(F)cc1F [FLUCONAZOLE] | – | – | 10 (≈ 32.7 µM) | 20 | 24 | – | – | 23 | – | 10 (≈ 32.7 µM) | – | 21 | 10 (≈ 32.7 µM) | – | 10 (≈ 32.7 µM) | – | – | –
6 | O=C1CCC(=O)N1CC(=O)N1c2ccccc2Sc2ccc(Cl)cc21 | 15 (≈ 40.2 µM) | 30 (≈ 80.5 µM) | 20 (≈ 53.6 µM) | 18 | 12 | 12 | 16 | 23 | 14 | 20 (≈ 53.6 µM) | 15 (≈ 40.2 µM) | 13 | 25 (≈ 67.1 µM) | 30 (≈ 80.5 µM) | 25 (≈ 67.1 µM) | 16 | – | –
7 | O=C1C=CC(=O)N1CC(=O)N1c2ccccc2Sc2ccc(C(F)(F)F)cc21 | 10 (≈ 24.7 µM) | – | 30 (≈ 74.2 µM) | 10 | 19 | – | 19 | 19 | 17 | 20 (≈ 49.5 µM) | 15 (≈ 37.1 µM) | 19 | 20 (≈ 49.5 µM) | 15 (≈ 37.1 µM) | 20 (≈ 49.5 µM) | 19 | – | Activity (Staphylococcus aureus [18]): inactive
8 | CC(=O)c1ccc2c(c1)N(C(=O)CN1C(=O)c3ccccc3C1=O)c1ccccc1S2 | 10 (≈ 23.3 µM) | 10 (≈ 23.3 µM) | 15 (≈ 35 µM) | 19 | 22 | 19 | – | 25 | 16 | 10 (≈ 23.3 µM) | – | 14 | 10 (≈ 23.3 µM) | 15 (≈ 35 µM) | 10 (≈ 23.3 µM) | 21 | inactive | –
9 | CC(=O)c1ccc2c(c1)N(C(=O)CN1C(=O)CCC1=O)c1ccccc1S2 | 10 (≈ 26.3 µM) | – | 15 (≈ 39.4 µM) | 13 | 20 | – | – | 26 | – | 20 (≈ 52.6 µM) | – | – | – | – | 25 (≈ 65.7 µM) | 24 | inactive | Activity (Staphylococcus aureus [18]): inactive; Activity (Candida albicans [19]): inactive; Activity (Bacillus subtilis [20]): inactive
10 | O=C1c2ccccc2C(=O)N1CC(=O)N1c2ccccc2Sc2ccc(C(F)(F)F)cc21 | – | – | 10 (≈ 22 µM) | 18 | 22 | – | – | 21 | 14 | 10 (≈ 22 µM) | – | 21 | 10 (≈ 22 µM) | 25 (≈ 55 µM) | 10 (≈ 22 µM) | – | inactive | Activity (Staphylococcus aureus [18]): inactive; Activity (Escherichia coli [21]): inactive
11 | O=C1C=CC(=O)N1CC(=O)N1c2ccccc2Sc2ccc(Cl)cc21 | 10 (≈ 27 µM) | 15 (≈ 40.5 µM) | 20 (≈ 53.9 µM) | 16 | 15 | 18 | 17 | 18 | – | 20 (≈ 53.9 µM) | 15 (≈ 40.5 µM) | 17 | 20 (≈ 53.9 µM) | – | 20 (≈ 53.9 µM) | 20 | – | Activity (Bacillus subtilis [20]): inactive
12 | CC(=O)c1ccc2c(c1)N(C(=O)CN1C(=O)C=CC1=O)c1ccccc1S2 | 20 (≈ 52.9 µM) | 15 (≈ 39.6 µM) | 30 (≈ 79.3 µM) | 16 | 18 | 16 | 17 | – | 16 | – | 15 (≈ 39.6 µM) | – | – | 15 (≈ 39.6 µM) | 25 (≈ 66.1 µM) | 18 | – | Activity (Aspergillus niger [22]): inactive; Activity (Candida albicans [19]): inactive
13 | O=C1CCC(=O)N1CC(=O)N1c2ccccc2Sc2ccccc21 | 10 (≈ 29.6 µM) | – | 20 (≈ 59.1 µM) | 19 | 24 | – | – | 19 | 18 | 20 (≈ 59.1 µM) | – | 17 | 15 (≈ 44.3 µM) | 15 (≈ 44.3 µM) | 15 (≈ 44.3 µM) | 24 | inactive | Activity (Staphylococcus aureus [18]): inactive
14 | O=C1c2ccccc2C(=O)N1CC(=O)N1c2ccccc2Sc2ccc(Cl)cc21 | 10 (≈ 23.8 µM) | 10 (≈ 23.8 µM) | 10 (≈ 23.8 µM) | 19 | 21 | 19 | 18 | 24 | 13 | 10 (≈ 23.8 µM) | 10 (≈ 23.8 µM) | 18 | 10 (≈ 23.8 µM) | 30 (≈ 71.3 µM) | 10 (≈ 23.8 µM) | 23 | – | –
